PMC10795791 (Journal of Enzyme Inhibition and Medicinal Chemistry, 2024)

Assays:
[1] = system: liver cancer cell line (HepG-2); test: MTT anticancer activity, HepG-2; format: cell-based; settings: Homo sapiens, HepG2, 72 h, read-out: HepG-2 IC50
In short: (§1)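 ATCC-sourced cancer cell lines were used: HepG-2 liver, NFS-60 myeloid leukaemia and PC-3 prostate. Cells were incubated with test compound for 72 h, viability was measured by MTT, and IC50 was derived. Doxorubicin served as reference drug. Results are mean ± SEM; significance was by Tukey post hoc ANOVA.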

PIM-1 kinase [2] = biological target: T1, PIM-1 kinase (Homo sapiens, UniProt P11309); test: In vitro PIM-1 kinase inhibition; format: biochemical; settings: from pIC50 and molecular size
[3] = system: colon cancer cells (Caco-2); test: MTT anticancer activity, Caco-2; format: cell-based, human; settings: Homo sapiens, Caco-2, 72 h, read-out: Caco-2 IC50
In short: (§2)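 ATCC-sourced Caco-2 colon cancer cells were exposed to test compound for 72 h. Viability was read by microculture MTT, with doxorubicin as reference, and IC50 was derived. Normal human lung fibroblasts (Wi-38) were run in the same 72 h MTT format to obtain IC50 and EC100 for selectivity. Results are mean ± SEM.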

[4] = system: myeloid leukaemia cell line (NFS-60); test: MTT anticancer activity, NFS-60; format: cell-based; settings: NFS-60, 72 h, read-out: NFS-60 IC50
In short: as §1

[5] = system: prostate cancer cell line (PC-3); test: MTT anticancer activity, PC-3; format: cell-based; settings: Homo sapiens, 72 h, read-out: PC-3 IC50
In short: as §1

PIM-1 kinase [6] = biological target: T1, PIM-1 kinase; format: biochemical; settings: Lineweaver-Burk double-reciprocal plot; for mode of PIM-1 kinase inhibition: in the presence of ATP; for Km change / Vmax change: versus control
[7] = MTT anticancer activity, Caco-2; format: cell-based, human; settings: human, Caco-2, Caco-2 SI (selectivity index), Wi-38 EC50 divided by Caco-2 IC50
In short: as §2

T1 sequence (P11309 whole entry): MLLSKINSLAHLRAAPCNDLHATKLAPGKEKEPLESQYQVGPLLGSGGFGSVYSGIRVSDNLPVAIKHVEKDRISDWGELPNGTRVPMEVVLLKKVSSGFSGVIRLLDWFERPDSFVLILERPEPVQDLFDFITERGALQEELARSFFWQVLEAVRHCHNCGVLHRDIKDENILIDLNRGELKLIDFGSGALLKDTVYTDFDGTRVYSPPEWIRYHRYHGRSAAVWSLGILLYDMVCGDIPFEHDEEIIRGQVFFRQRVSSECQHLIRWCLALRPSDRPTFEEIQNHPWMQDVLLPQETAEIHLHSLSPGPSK

SMILES	IC50 [1] [nM]	LE (ligand efficiency), PIM-1 kinase (PIM-1 kinase [2])	IC50 [3] [nM]	IC50 [4] [nM]	IC50 [5] [nM]	mode of PIM-1 kinase inhibition (PIM-1 kinase [6])	Km change (PIM-1 kinase [6])	Vmax change (PIM-1 kinase [6])	selectivity ratio at 72 h [7]
CCOc1nc(-c2cccc(O)c2)cc(-c2cc3cc(Cl)ccc3nc2N2CCOCC2)c1C#N [Compound 4b, 4-(6-Chloro-2-morpholin-4-yl-quinolin-3-yl)-2-ethoxy-6-(3-hydroxyphenyl)pyridine-3-carbonitrile]	59	–	–	–	–	–	–	–	–
CCOc1nc(-c2cccc(O)c2)cc(-c2cc3cc(OC)ccc3nc2N2CCOCC2)c1C#N [Compound 4c, 2-Ethoxy-6-(3-hydroxyphenyl)-4-(6-methoxy-2-morpholin-4-yl-quinolin-3-yl)pyridine-3-carbonitrile]	13.2	~0.3	7	6	5	both ATP competitive and non-competitive inhibitors	increase	reduced	–
CCCOc1nc(-c2cccc(O)c2)cc(-c2cc3cc(OC)ccc3nc2N2CCOCC2)c1C#N [Compound 4f, 6-(3-Hydroxyphenyl)-4-(6-methoxy-2-morpholin-4-yl-quinolin-3-yl)-2-propoxypyridine-3-carbonitrile]	16.4	~0.3	–	–	–	both ATP competitive and non-competitive inhibitors	increase	reduced	≥ 1.6
Nc1n[nH]c2nc(-c3cccc(O)c3)cc(-c3cc4ccccc4nc3N3CCOCC3)c12 [Compound 6a, 3-(3-Amino-4-(2-morpholin-4-yl-quinolin-3-yl)-1H-pyrazolo[3,4-b]pyridin-6-yl)phenol]	66.7	–	–	–	–	–	–	–	–
